Published values pooled from the literature.
Lines come from different studies, so protocols differ. pIC50: −log10 of the molar value. In brackets after ≈: the same amount, converted by molar mass.

SMILES	organism	assay	system	setting	quantity	result
c1ccc2c(-c3nc4ccccc4[nH]3)c3ccccc3cc2c1	Enterococcus faecalis	microbial growth, broth dilution	ATCC29212		MIC	64 µg/mL
C[C@@H](c1ncncc1F)[C@](O)(Cn1cncn1)c1ccc(F)cc1F	Acanthamoeba griffini	parasite growth, resazurin		96 h	pIC50	6.54
Cc1ccc2nc(-c3ccc([N+](=O)[O-])cc3)n(Cc3ccccc3Cl)c2c1	Enterococcus faecalis	microbial growth, broth dilution	ATCC29212		MIC	64 µg/mL
CC1(C)OB(CC2c3ccccc3C(=O)N2C2CCCCC2)OC1(C)C (centres unmarked)	Leishmania major	parasite growth		intracellular, amastigote	pIC50	4.88
COc1cccc(-n2cc(CN3CCN(C(=O)c4c(C)nc5ccc(Cl)cn45)CC3)nn2)c1	Leishmania major	parasite growth, resazurin		72 h, promastigote	pIC50	3.95
Cc1ccc2nc(-c3ccc(N(C)C)cc3)[nH]c2c1	Enterococcus faecalis	microbial growth, broth dilution	ATCC29212		MIC	64 µg/mL
Cc1nc2ccc(Cl)cn2c1C(=O)N1CCN(Cc2cn(-c3ccc(Br)cc3)nn2)CC1	Leishmania major	parasite growth, resazurin		72 h, promastigote	pIC50	4.47
C[C@@H]1[C@H](O)[C@@H](C)/C=C/C=C/C=C/C=C/C=C/C=C/C=C/[C@H](O[C@@H]2O[C@H](C)[C@@H](O)[C@H](N)[C@@H]2O)C[C@@H]2O[C@](O)(C[C@@H](O)C[C@@H](O)[C@H](O)CC[C@@H](O)C[C@@H](O)CC(=O)O[C@H]1C)C[C@H](O)[C@H]2C(=O)O	Aspergillus fumigatus	microbial killing	ATCC204305		MFC	2.57 µM (≈ 2.37 µg/mL)
C[C@@H]1[C@H](O)[C@@H](C)/C=C/C=C/C=C/C=C/C=C/C=C/C=C/[C@H](O[C@@H]2O[C@H](C)[C@@H](O)[C@H](N)[C@@H]2O)C[C@@H]2O[C@](O)(C[C@@H](O)C[C@@H](O)[C@H](O)CC[C@@H](O)C[C@@H](O)CC(=O)O[C@H]1C)C[C@H](O)[C@H]2C(=O)O	Aspergillus fumigatus	microbial growth, resazurin	ATCC204305		IC50	1.18 µg/mL
CC1=NN(CNc2ccc(O)cc2)C(=O)C1=NNn1c(-c2ccccc2)nc2ccccc2c1=O	Aspergillus fumigatus	microbial growth, broth dilution			MIC	53.5 µM
Cc1ccc2nc(-c3ccccc3O)[nH]c2c1	Enterococcus faecalis	microbial growth, broth dilution	ATCC29212		MIC	64 µg/mL
CC1=NN(CNc2ccc(C(=O)O)cc2)C(=O)C1=NNn1c(-c2ccccc2)nc2ccccc2c1=O	Aspergillus fumigatus	microbial growth, broth dilution			MIC	50.5 µM
Cc1nc2ccc(Cl)cn2c1C(=O)N1CCN(Cc2cn(-c3ccccc3)nn2)CC1	Leishmania major	parasite growth, resazurin		72 h, promastigote	pIC50	3.72
CC1=NN(CNc2ccccc2[N+](=O)[O-])C(=O)C1=NNn1c(-c2ccccc2)nc2ccccc2c1=O	Aspergillus fumigatus	microbial growth, broth dilution			MIC	50.4 µM
Cc1nc2ccc(Cl)cn2c1C(=O)N1CCN(Cc2cn(-c3ccc([N+](=O)[O-])cc3)nn2)CC1	Leishmania major	parasite growth, resazurin		72 h, promastigote	pIC50	< 3.60
Oc1ccc(Br)cc1-c1nc2ccccc2[nH]1	Enterococcus faecalis	microbial growth, broth dilution	ATCC29212		MIC	128 µg/mL
CCc1ccc(-n2cc(CN3CCN(C(=O)c4c(C)nc5cc(C)ccn45)CC3)nn2)cc1	Leishmania major	parasite growth, resazurin		72 h, promastigote	pIC50	4.13
CN(C)N1C(=O)c2ccccc2C1CB1OC(C)(C)C(C)(C)O1 (centres unmarked)	Leishmania major	parasite growth		promastigote	pIC50	3.62
O=C(O)c1cn(C2CC2)c2cc(N3CCNCC3)c(F)cc2c1=O	Enterococcus faecalis	microbial growth, broth dilution	ATCC29212		MIC	8 µg/mL
Cc1ccn2c(C(=O)N3CCN(CCn4cc(-c5ccc(C(C)(C)C)cc5)nn4)CC3)c(C)nc2c1	Leishmania major	parasite growth, resazurin		72 h, promastigote	pIC50	4.82
